Data set [1] concerns the target T1, Muscarinic acetylcholine receptor M1 (Rattus norvegicus, UniProt P08482).
T1 sequence (P08482 whole entry): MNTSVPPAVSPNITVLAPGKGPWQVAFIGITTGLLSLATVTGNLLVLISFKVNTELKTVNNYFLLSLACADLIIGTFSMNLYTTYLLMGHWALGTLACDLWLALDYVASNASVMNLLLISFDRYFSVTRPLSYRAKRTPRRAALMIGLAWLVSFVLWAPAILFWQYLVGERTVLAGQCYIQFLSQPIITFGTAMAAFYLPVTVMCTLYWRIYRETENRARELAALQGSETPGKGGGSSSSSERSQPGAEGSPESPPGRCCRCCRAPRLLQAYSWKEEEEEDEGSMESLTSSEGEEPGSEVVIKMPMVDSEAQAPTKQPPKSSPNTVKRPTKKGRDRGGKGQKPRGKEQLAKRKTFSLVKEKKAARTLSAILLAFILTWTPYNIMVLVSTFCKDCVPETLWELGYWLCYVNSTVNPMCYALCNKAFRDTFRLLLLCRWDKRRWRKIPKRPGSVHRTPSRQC
Nature of the data set: Allosteric modulation at rat M1 receptor expressed in CHO cells by calcium mobilization assay. In kind it is functional, cell-based. (Calcium flux is commonly read through the fluorescence of an indicator in the cells.)

In data set [2] the target is T2, Muscarinic acetylcholine receptor M2 (Homo sapiens, UniProt P08172).
T2 sequence (P08172 whole entry): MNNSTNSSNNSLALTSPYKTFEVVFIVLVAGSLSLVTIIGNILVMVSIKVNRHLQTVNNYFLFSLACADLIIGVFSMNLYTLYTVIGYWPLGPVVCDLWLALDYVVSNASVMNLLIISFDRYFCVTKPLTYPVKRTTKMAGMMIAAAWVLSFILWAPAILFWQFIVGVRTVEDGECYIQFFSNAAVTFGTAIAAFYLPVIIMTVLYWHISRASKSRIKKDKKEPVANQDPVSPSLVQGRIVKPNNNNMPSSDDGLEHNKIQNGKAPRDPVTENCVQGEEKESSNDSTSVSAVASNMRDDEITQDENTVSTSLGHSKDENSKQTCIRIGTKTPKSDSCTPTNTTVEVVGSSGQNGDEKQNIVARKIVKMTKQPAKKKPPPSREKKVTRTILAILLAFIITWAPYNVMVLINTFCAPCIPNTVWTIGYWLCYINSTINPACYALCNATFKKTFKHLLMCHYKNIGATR
Nature of the data set: Agonist activity at M2 receptor. In kind it is functional.

The target in data set [3] is T3, Muscarinic acetylcholine receptor M5 (Homo sapiens, UniProt P08912).
T3 sequence (P08912 whole entry): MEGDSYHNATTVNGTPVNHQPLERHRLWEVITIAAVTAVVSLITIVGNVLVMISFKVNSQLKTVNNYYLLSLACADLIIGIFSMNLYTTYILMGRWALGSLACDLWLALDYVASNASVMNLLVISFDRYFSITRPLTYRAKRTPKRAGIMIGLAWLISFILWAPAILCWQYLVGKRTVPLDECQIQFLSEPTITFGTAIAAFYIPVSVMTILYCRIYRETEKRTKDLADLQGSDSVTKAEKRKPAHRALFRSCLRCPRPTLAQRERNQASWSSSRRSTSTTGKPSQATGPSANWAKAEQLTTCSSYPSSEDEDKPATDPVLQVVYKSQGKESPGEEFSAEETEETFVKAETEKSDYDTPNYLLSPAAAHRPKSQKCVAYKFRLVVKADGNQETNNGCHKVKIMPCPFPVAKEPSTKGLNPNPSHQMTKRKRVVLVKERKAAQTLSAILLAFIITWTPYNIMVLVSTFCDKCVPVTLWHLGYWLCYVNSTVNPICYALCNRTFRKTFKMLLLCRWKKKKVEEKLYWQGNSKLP
Nature of the data set: Agonist activity at M5 receptor. In kind it is functional.

Data set [4] has as its target T4, Muscarinic acetylcholine receptor M3 (Homo sapiens, UniProt P20309). Nature of the data set: Agonist activity at M3 receptor. In kind it is functional.
Target sequence in this assay (P20309 whole entry): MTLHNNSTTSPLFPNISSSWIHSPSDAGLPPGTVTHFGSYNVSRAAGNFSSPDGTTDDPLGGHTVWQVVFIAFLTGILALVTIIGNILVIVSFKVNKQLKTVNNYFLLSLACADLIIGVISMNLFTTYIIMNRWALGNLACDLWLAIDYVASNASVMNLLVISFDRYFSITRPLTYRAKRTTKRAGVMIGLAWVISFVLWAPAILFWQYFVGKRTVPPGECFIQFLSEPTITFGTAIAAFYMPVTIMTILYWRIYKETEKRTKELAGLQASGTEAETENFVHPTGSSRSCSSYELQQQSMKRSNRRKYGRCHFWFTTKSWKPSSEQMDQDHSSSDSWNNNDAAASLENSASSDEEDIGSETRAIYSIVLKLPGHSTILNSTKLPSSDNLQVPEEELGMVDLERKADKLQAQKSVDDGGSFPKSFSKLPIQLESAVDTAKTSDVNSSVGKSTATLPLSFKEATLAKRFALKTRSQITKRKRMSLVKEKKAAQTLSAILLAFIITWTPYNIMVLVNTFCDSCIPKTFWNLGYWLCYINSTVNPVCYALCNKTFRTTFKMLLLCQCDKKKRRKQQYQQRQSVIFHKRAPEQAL
In data set [5] the target is T5, Muscarinic acetylcholine receptor M4 (Homo sapiens, UniProt P08173).
T5 sequence (P08173 whole entry): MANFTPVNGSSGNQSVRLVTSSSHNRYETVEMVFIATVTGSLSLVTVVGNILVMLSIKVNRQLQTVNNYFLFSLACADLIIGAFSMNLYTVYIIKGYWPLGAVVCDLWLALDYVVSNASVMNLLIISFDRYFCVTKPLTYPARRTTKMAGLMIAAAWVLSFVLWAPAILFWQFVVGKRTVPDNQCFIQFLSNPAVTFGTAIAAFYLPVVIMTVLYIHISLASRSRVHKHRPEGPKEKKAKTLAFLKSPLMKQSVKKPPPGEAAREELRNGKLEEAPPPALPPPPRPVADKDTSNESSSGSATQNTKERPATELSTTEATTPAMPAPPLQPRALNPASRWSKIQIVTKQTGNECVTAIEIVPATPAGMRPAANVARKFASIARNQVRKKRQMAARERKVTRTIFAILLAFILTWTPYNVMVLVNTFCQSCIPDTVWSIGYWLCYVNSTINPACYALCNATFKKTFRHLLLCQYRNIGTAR
Briefly: Agonist activity at M4 receptor. In kind it is functional.

In data set [6] the target is T6, Muscarinic acetylcholine receptor M1 (Rattus norvegicus) (UniProt P08482).
T6 sequence (whole entry): T1 sequence (P08482 whole entry)
Nature of the data set: Allosteric modulation at rat M1 receptor expressed in CHO cells by calcium mobilization assay relative to acetylcholine. Format: functional, cell-based. The arrangement: concentration or dose not given beside the values.

Data set [7] deals with T6, Muscarinic acetylcholine receptor M1 (Rattus norvegicus). Nature of the data set: Agonist activity at rat M1 receptor expressed in CHO cells assessed as leftward shift in Ach response at 30 uM by calcium mobilization assay. In kind it is functional, cell-based.
A short description of data set [8]: Ratio of AUC in brain to plasma in rat at 10 mg/kg, ip after 1 hr. The arrangement: dose 10 mg/kg, route intraperitoneal. In kind it is ADME, organism-based. Conditions: brain and plasma.
Data set [9] concerns the target Sodium-dependent dopamine transporter (Homo sapiens) (UniProt Q01959). Briefly: Binding affinity to DAT at 10 uM by radioligand binding assay. The method, boiled down:
(§1)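 Radioligand binding panel of 68 GPCRs, ion channels and transporters (Lead Profile screen, run externally), compound tested at 10 μM; read-out as percent activity at each target.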

Data set [10] has as its target T4, Muscarinic acetylcholine receptor M3. Briefly: Orthosteric binding affinity to M3 receptor at 10 uM by radioligand binding assay. The method, boiled down: as §1
Target sequence in this assay (P20309 whole entry, looked up): as the sequence (P20309 whole entry) above
The target in data set [11] is T6, Muscarinic acetylcholine receptor M1 (Rattus norvegicus). Nature of the data set: Orthosteric binding affinity to rat M1 receptor at 10 uM by radioligand binding assay. In short, it runs like this: as §1
Data set [12] has as its target T7, Muscarinic acetylcholine receptor M5 (Homo sapiens) (UniProt P08912).
T7 sequence (whole entry): T3 sequence (P08912 whole entry)
Nature of the data set: Orthosteric binding affinity to M5 receptor at 10 uM by radioligand binding assay. In short, it runs like this: as §1

Data set [13] concerns the target T8, Muscarinic acetylcholine receptor M4 (Homo sapiens) (UniProt P08173).
T8 sequence (whole entry): T5 sequence (P08173 whole entry)
Briefly: Orthosteric binding affinity to M4 receptor at 10 uM by radioligand binding assay. The method, boiled down: as §1

A short description of data set [14]: Binding affinity to Sodium channel site 2 at 10 uM by radioligand binding assay. In short, it runs like this:
as §1

Data set [15] has as its target T9, Muscarinic acetylcholine receptor M2 (Homo sapiens) (UniProt P08172).
T9 sequence (whole entry): T2 sequence (P08172 whole entry)
Briefly: Orthosteric binding affinity to M2 receptor at 10 uM by radioligand binding assay. In short, it runs like this:
as §1

As a reminder, the EC50 is the concentration that produces a half-maximal response. By Kp is commonly meant tissue or fluid exposure divided by exposure in the circulation.

The structures appear in SMILES notation. Calls of active or inactive are those of the source. The rule behind the calls is not given here.

Sodium-dependent dopamine transporter (Homo sapiens), sequence (Q01959 whole entry): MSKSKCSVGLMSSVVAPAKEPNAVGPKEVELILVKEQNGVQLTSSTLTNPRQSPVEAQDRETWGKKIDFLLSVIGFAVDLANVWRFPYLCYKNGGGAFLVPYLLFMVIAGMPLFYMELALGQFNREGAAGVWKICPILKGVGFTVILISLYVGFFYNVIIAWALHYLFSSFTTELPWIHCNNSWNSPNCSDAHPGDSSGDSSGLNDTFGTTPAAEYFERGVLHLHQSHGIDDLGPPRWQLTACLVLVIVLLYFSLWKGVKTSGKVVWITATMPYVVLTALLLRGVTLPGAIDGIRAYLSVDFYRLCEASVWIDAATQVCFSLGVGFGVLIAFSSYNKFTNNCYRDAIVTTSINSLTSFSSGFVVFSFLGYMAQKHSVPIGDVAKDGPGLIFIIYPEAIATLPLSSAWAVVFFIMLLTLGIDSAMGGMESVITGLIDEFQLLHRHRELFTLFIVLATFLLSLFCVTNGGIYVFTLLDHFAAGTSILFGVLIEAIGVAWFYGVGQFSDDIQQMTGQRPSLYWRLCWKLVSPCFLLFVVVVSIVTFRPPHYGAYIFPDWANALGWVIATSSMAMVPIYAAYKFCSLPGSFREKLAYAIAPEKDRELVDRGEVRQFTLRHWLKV

Consider `Cc1cc(NC(=O)CS(=O)(=O)c2cn(Cc3ccc(F)c(Br)c3)c3ccccc23)no1`, for which the EC50 in data set [1] was greater than 10 µM.
For `Cc1cc(NC(=O)CS(=O)(=O)c2cn(Cc3ccccc3Cl)c3ccccc23)no1`, the half-maximal effective concentration (EC50) is greater than 30 µM in data set [2]; greater than 30 µM in data set [3]; 9.71 µM in [1]; greater than 30 µM in data set [4]; greater than 30 µM in data set [5].
For `Cc1cc(NC(=O)CS(=O)(=O)c2cn(Cc3cccc(-c4ccccc4)c3)c3ccccc23)no1`, the EC50 in [1] is greater than 10 µM.
Same read-out and setting: under `Cc1cc(NC(=O)CS(=O)(=O)c2cn(Cc3cccc(C#N)c3)c3ccccc23)no1` stands greater than 10 µM.
Take `Cc1cc(NC(=O)CS(=O)(=O)c2cn(Cc3cc(-c4cn[nH]c4)ccc3F)c3ccccc23)no1`: in data set [6], the Activity amounted to 96%. Further, in [1], the EC50 amounted to 3.07 µM.
Regarding `Cc1cc(NC(=O)CS(=O)(=O)c2cn(Cc3ccc(OC(F)(F)F)cc3)c3ccccc23)no1`, the EC50 in data set [1] is greater than 10 µM.
Consider `Cc1cc(NC(=O)CS(=O)(=O)c2cn(Cc3cccc(-c4cnn(C)c4)c3)c3ccccc23)no1`, for which, in data set [6], the Activity is 102%. In addition, the EC50 in data set [1] came out at 3.21 µM.
`Cc1cc(NC(=O)CS(=O)(=O)c2cn(Cc3cccc(-c4ccc(N5CCCC5)nc4)c3)c3ccccc23)no1`: the EC50 in data set [1] was greater than 10 µM.
Same read-out and setting: the result for `Cc1cc(NC(=O)CS(=O)(=O)c2cn(Cc3ccc(F)cc3F)c3ccccc23)no1` reads greater than 10 µM.
Regarding `Cc1cc(NC(=O)CS(=O)(=O)c2cn(Cc3cccc(-c4ccc(N5CCNCC5)nc4)c3)c3ccccc23)no1`, the EC50 in data set [1] is greater than 10 µM.
For the compound `Cc1cc(NC(=O)CS(=O)(=O)c2cn(Cc3ccc(Cl)cc3)c3ccccc23)no1`, the EC50 in data set [1] was greater than 10 µM.
On to `Cc1cc(NC(=O)CS(=O)(=O)c2cn(Cc3ccc(F)cc3Br)c3ccccc23)no1`, for which, in data set [1], the half-maximal effective concentration (EC50) is greater than 10 µM.
Turning to `Cc1cc(NC(=O)CS(=O)(=O)c2cn(Cc3cccc(-c4cn[nH]c4)c3)c3ccccc23)no1`, the Activity in data set [6] worked out at 90%.
Take `COc1ccc(Cn2cc(S(=O)(=O)CC(=O)Nc3cc(C)on3)c3ccccc32)cc1`: the EC50 in data set [1] was greater than 10 µM.
Consider `Cc1cc(NC(=O)CS(=O)(=O)c2cn(Cc3ccc(F)c(-c4cn[nH]c4)c3)c3ccccc23)no1`, for which the EC50 in [1] was greater than 10 µM.
Turning to `COc1cccc(Cn2cc(S(=O)(=O)CC(=O)Nc3cc(C)on3)c3ccccc32)c1`, the Activity in data set [6] is 79%.
As for `Cc1cc(NC(=O)CS(=O)(=O)c2cn(Cc3cccc(-c4cn[nH]c4)c3)c3cc(F)cc(F)c23)no1`, the Activity in data set [6] was 102%. For the same compound, the fold change (FC) in data set [7] was found to be 98.
Turning to `CCC(C)n1cc(-c2cccc(Cn3cc(S(=O)(=O)CC(=O)Nc4cc(C)on4)c4ccccc43)c2)cn1` (configuration not stated), the EC50 in [1] is greater than 10 µM.
For `Cc1cc(NC(=O)CS(=O)(=O)c2cn(Cc3cccc(Cl)c3)c3ccccc23)no1`, the Activity in data set [6] was found to be 96%.
Turning to `Cc1cc(NC(=O)CS(=O)(=O)c2cn(Cc3cccc(Br)c3)c3cc(F)cc(F)c23)no1`, the Activity in data set [6] was determined as 103%.
As to `Cc1cc(NC(=O)CS(=O)(=O)c2cn(Cc3ccccc3F)c3ccccc23)no1`, the EC50 in data set [1] was greater than 10 µM.
With `Cc1cc(NC(=O)CS(=O)(=O)c2cn(Cc3cccc(Cl)c3F)c3ccccc23)no1`, the Activity in data set [6] was 56%.
For `Cn1cc(-c2ccc(CN3C(=O)C(=O)c4ccccc43)c(F)c2)cn1`, the concentration ratio (Kp) at 1 h in data set [8] was 0.1.
With `Cc1cc(NC(=O)CS(=O)(=O)c2cn(Cc3cccc(Br)c3F)c3ccccc23)no1`, the EC50 in data set [1] is greater than 10 µM.
As for `Cc1cc(NC(=O)CS(=O)(=O)c2cn(Cc3ccc(F)c(Cl)c3)c3ccccc23)no1`, the half-maximal effective concentration (EC50) in data set [1] was greater than 10 µM.
As to `Cc1cc(NC(=O)CS(=O)(=O)c2cn(Cc3cccc(-c4cn[nH]c4)c3F)c3ccccc23)no1`, the Activity in data set [6] stood at 103%. Moreover, in [1], the EC50 worked out at 4.4 µM.
As for `Cc1cc(NC(=O)CS(=O)(=O)c2cn(Cc3cccc(-c4ccc(N5CCOCC5)nc4)c3)c3ccccc23)no1`, in data set [1], the concentration giving a half-maximal response (EC50) was greater than 10 µM.
As for `Cc1cc(NC(=O)CS(=O)(=O)c2cn(Cc3cccc(-c4ccc(Cl)nc4)c3)c3ccccc23)no1`, in data set [1], the EC50 was greater than 10 µM.
Take `Cc1cc(NC(=O)CS(=O)(=O)c2cn(Cc3cc(Br)cc(Br)c3)c3ccccc23)no1`: in [1], the EC50 is greater than 10 µM.
For the compound `Cc1cc(NC(=O)CS(=O)(=O)c2cn(Cc3cccc(C(F)(F)F)c3)c3ccccc23)no1`, in data set [1], the EC50 was greater than 10 µM.
`Cc1cc(NC(=O)CS(=O)(=O)c2cn(Cc3cc(Br)ccc3F)c3ccccc23)no1`: the Activity came out at 83% in [9], 84% in data set [6] and 83% in data set [14]. The result in [10], in data set [11], in data set [12], in [13] and in data set [15] was inactive. The Kp at 1 h in [8] worked out at 0.32. In addition, the fold change (FC) in [7] came out at 49.
`Cc1cc(NC(=O)CS(=O)(=O)c2cn(Cc3ccc(Cl)c(Cl)c3)c3ccccc23)no1`: the half-maximal effective concentration (EC50) in [1] was greater than 10 µM.
For `Cc1cc(NC(=O)CS(=O)(=O)c2cn(Cc3ccc(C(F)(F)F)cc3)c3ccccc23)no1`, the EC50 in data set [1] is greater than 10 µM.
Consider `Cc1cc(NC(=O)CS(=O)(=O)c2cn(Cc3cccc(Br)c3)c3ccccc23)no1`, for which, in [6], the Activity turned out to be 91%.
As to `COc1ccccc1Cn1cc(S(=O)(=O)CC(=O)Nc2cc(C)on2)c2ccccc21`, in data set [1], the EC50 is greater than 10 µM.

For the origin of these results see ChEMBL document CHEMBL1772947, “Discovery and optimization of a novel, selective and brain penetrant M1 positive allosteric modulator (PAM): the development of ML169, an MLPCN probe” (Bioorg Med Chem Lett, 2011).
